Assay results as given in ChEMBL document CHEMBL5252545, “Elucidation of antimicrobial activity and mechanism of action by N-substituted carbazole derivatives” (Bioorg Med Chem Lett, 2017).
Calls of active or inactive are those of the source. No cut-off for these calls is given here.

Legend:
[1] = target: T1, Plasma membrane ATPase 1 (Saccharomyces cerevisiae (strain ATCC 204508 / S288c) (Baker's yeast)) (UniProt P05030); experiment: Inhibition of Saccharomyces cerevisiae H+ ATPase pma1 isoform assessed as reduction in ATP hydrolysis rate at 10 uM measured upto 150 sec by measuring […] ATPase activity by spectrophotometry method
T1 sequence (whole entry): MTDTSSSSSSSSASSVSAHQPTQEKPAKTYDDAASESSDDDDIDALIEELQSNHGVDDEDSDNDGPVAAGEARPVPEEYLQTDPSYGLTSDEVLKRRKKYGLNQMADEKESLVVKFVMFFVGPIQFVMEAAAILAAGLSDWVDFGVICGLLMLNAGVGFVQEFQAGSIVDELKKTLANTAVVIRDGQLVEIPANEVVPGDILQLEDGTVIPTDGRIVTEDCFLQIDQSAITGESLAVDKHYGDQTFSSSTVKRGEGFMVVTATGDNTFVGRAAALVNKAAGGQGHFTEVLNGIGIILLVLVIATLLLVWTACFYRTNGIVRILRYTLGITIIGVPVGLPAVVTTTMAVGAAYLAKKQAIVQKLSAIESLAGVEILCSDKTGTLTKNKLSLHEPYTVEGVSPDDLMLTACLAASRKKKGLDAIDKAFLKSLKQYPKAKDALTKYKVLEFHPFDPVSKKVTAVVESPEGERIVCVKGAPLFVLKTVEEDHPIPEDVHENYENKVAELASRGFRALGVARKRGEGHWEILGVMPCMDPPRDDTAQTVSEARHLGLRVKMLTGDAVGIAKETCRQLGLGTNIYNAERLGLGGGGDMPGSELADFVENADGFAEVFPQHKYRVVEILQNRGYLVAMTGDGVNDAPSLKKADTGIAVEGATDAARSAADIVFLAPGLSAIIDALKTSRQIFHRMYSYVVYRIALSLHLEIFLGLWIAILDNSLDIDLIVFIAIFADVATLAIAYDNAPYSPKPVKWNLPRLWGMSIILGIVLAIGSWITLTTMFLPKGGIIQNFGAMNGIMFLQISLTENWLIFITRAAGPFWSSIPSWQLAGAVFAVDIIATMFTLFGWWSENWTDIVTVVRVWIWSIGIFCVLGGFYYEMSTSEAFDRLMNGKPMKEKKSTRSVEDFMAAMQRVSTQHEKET
Outline: (§1)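 S. cerevisiae plasma membranes containing H⁺-ATPase added to start the reaction in pH 7 buffer with 5 mM ATP. Compound added at the indicated times, final DMSO 1.1%. Initial ATP hydrolysis rate read spectrophotometrically by NADH-coupled assay with phosphoenolpyruvate regenerating ATP.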

[2] = Dissociation constant, pKa of the compound; format: physicochemical
Candida albicans = experiment: Fungicidal activity against Candida albicans SC5314 assessed as cell death at 5 to 10 uM measured upto 24 hrs by time-kill assay; format: functional, organism-based; conditions: dose 5-10 µM
Outline: (§2)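 Time-kill assay: C. albicans or C. glabrata cells at 1×10^5 CFU/ml incubated with compound at 5 or 10 μM. DMSO final concentration 1%. Viability followed over time.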

Nakaseomyces glabratus = experiment: Fungicidal against wild type Candida glabrata ATCC 90030 assessed as cell death at 5 to 10 uM measured upto 24 hrs by time-kill assay; format: functional, organism-based; conditions: dose 5-10 µM; outline: as §2
[3] = target: T1, Plasma membrane ATPase 1 (Saccharomyces cerevisiae (strain ATCC 204508 / S288c) (Baker's yeast)); experiment: Inhibition of Saccharomyces cerevisiae H+ ATPase pma1 isoform assessed as reduction in ATP hydrolysis rate at 50 uM measured upto 150 sec by measuring […] ATPase activity by spectrophotometry method; outline: as §1
[4] = target: T1, Plasma membrane ATPase 1 (Saccharomyces cerevisiae (strain ATCC 204508 / S288c) (Baker's yeast)); experiment: Inhibition of Saccharomyces cerevisiae H+ ATPase pma1 isoform assessed as reduction in ATP hydrolysis rate at 100 uM measured upto 150 sec by measuring […] ATPase activity by spectrophotometry method; outline: as §1

Structure (SMILES)	pKa [2]	other results
CCC(C)NCC(O)Cn1c2ccc(Cl)cc2c2cc(Cl)ccc21 (stereo not given)	9.2	inhibition [1]: Active; Activity (Candida albicans): Active; Activity (Nakaseomyces glabratus): Active
CN1CCN(CC(O)Cn2c3ccc(Cl)cc3c3cc(Cl)ccc32)CC1 (stereo not given)	7.6	
OC(CN1CCOCC1)Cn1c2ccc(Cl)cc2c2cc(Cl)ccc21 (stereo not given)	6.6	inhibition [3]: Active
OC(Cn1ccnc1)Cn1c2ccc(Cl)cc2c2cc(Cl)ccc21 (stereo not given)	7.1	inhibition [4]: Active
OC(Cn1cncn1)Cn1c2ccc(Cl)cc2c2cc(Cl)ccc21 (stereo not given)	2.7	
